Experimental data published in ChEMBL document CHEMBL4811275, “Iodinated 1,2-diacylhydrazines, benzohydrazide-hydrazones and their analogues as dual antimicrobial and cytotoxic agents” (Bioorg Med Chem, 2021).
Converted amounts (≈) assume the structure as drawn.

What was measured:
Staphylococcus aureus [1] = assay: Antibacterial activity against methicillin-resistant Staphylococcus aureus ATCC 43300 assessed as reduction in bacterial growth incubated for 48 hrs by broth microdilution method; format: functional
Procedure, shortened: (§1)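 EUCAST-based broth microdilution in cation-adjusted Mueller-Hinton broth. DMSO stocks, final DMSO ≤1% v/v, concentration scale starting from 0.49 µM. Static incubation at 35 ± 2 °C, dark and humidified. Run in duplicate, accepted only if parallel MICs differ by at most one dilution step. MIC is the lowest concentration with no visible growth by naked eye.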

Escherichia coli [2] = assay: Antibacterial activity against Escherichia coli ATCC 25922 assessed as reduction in bacterial growth incubated for 48 hrs by broth microdilution method; format: functional
Procedure, shortened: (§2)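 Cation-adjusted Mueller-Hinton broth microdilution per EUCAST, modified; compounds from DMSO stocks, final DMSO ≤1% v/v; scale starting from 0.49 µM. Static incubation at 35 ± 2 °C, dark, humidified, read at 24 and 48 h. MIC = lowest concentration with no visible growth by eye; duplicates, parallel readings within one dilution step; growth and medium/DMSO controls included.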

[3] = tested on: Staphylococcus epidermidis; assay: Antibacterial activity against Staphylococcus epidermidis ATCC 12228 assessed as reduction in bacterial growth incubated for 48 hrs by broth microdilution method; format: functional; procedure, shortened: as §2
Staphylococcus aureus [4] = assay: Antibacterial activity against Staphylococcus aureus ATCC 29213 assessed as reduction in bacterial growth incubated for 24 hrs by broth microdilution method; format: functional; procedure, shortened: as §2
Escherichia coli [5] = assay: Antibacterial activity against Escherichia coli ATCC 25922 assessed as reduction in bacterial growth incubated for 24 hrs by broth microdilution method; format: functional; procedure, shortened: as §2
[6] = tested on: Staphylococcus epidermidis; assay: Antibacterial activity against Staphylococcus epidermidis ATCC 12228 assessed as reduction in bacterial growth incubated for 24 hrs by broth microdilution method; format: functional; procedure, shortened: as §2
Enterococcus faecalis [7] = assay: Antibacterial activity against Enterococcus faecalis ATCC 29212 assessed as reduction in bacterial growth incubated for 24 hrs by broth microdilution method; format: functional; procedure, shortened: as §2
Staphylococcus aureus [8] = assay: Antibacterial activity against methicillin-resistant Staphylococcus aureus ATCC 43300 assessed as reduction in bacterial growth incubated for 24 hrs by broth microdilution method; format: functional; procedure, shortened: as §1
HepG2 = assay: Cytotoxicity against human HepG2 cells assessed as reduction in cell viability incubated for 24 hrs by cell-titer 96 aqueous one solution cell proliferation assay; format: functional, cell-based; conditions: HepG2, 24 h
Staphylococcus aureus [9] = assay: Antibacterial activity against Staphylococcus aureus ATCC 29213 assessed as reduction in bacterial growth incubated for 48 hrs by broth microdilution method; format: functional; procedure, shortened: as §2
Enterococcus faecalis [10] = assay: Antibacterial activity against Enterococcus faecalis ATCC 29212 assessed as reduction in bacterial growth incubated for 48 hrs by broth microdilution method; format: functional; procedure, shortened: as §2

Structure (SMILES) | MIC (Staphylococcus aureus [1]) | MIC (Escherichia coli [2]) | MIC [3] | MIC (Staphylococcus aureus [4]) | MIC (Escherichia coli [5]) | MIC [6] | MIC (Enterococcus faecalis [7]) | MIC (Staphylococcus aureus [8]) | IC50 (HepG2) | MIC (Staphylococcus aureus [9]) | MIC (Enterococcus faecalis [10])
O=C(N/N=C/c1cc(I)c(O)c(I)c1)c1ccc(F)cc1 | > 500 µM | > 500 µM | > 500 µM | 125 µM (≈ 63.8 µg/mL) | > 500 µM | > 500 µM | > 500 µM | 500 µM (≈ 255 µg/mL) | 117 µM | 500 µM (≈ 255 µg/mL) | > 500 µM
O=C(NNC(=O)c1cc(I)cc(I)c1O)c1ccc(C(F)(F)F)cc1 | – | – | – | – | – | – | – | – | 167 µM | – | –
O=C(N/N=C/c1cc(I)c(O)c(I)c1)c1ccc(Cl)cc1 | > 500 µM | > 500 µM | > 500 µM | > 500 µM | > 500 µM | > 500 µM | > 500 µM | > 500 µM | > 100 µM | > 500 µM | > 500 µM
O=C(N/N=C/c1cc(I)c(O)c(I)c1)c1ccc(I)cc1 | > 250 µM | > 250 µM | > 250 µM | > 250 µM | > 250 µM | > 250 µM | > 250 µM | > 250 µM | > 50 µM | > 250 µM | > 250 µM
O=C(NNC(=O)c1cc(I)cc(I)c1O)c1ccc(F)cc1 | 500 µM (≈ 263 µg/mL) | > 500 µM | 500 µM (≈ 263 µg/mL) | 500 µM (≈ 263 µg/mL) | > 500 µM | 500 µM (≈ 263 µg/mL) | 500 µM (≈ 263 µg/mL) | 500 µM (≈ 263 µg/mL) | 87 µM | 500 µM (≈ 263 µg/mL) | 500 µM (≈ 263 µg/mL)
CC(C)(C)c1ccc(C(=O)N/N=C/c2cc(I)cc(I)c2O)cc1 | > 500 µM | > 500 µM | > 500 µM | > 500 µM | > 500 µM | > 500 µM | > 500 µM | > 500 µM | 41.6 µM | > 500 µM | > 500 µM
CCN1CCN(C(=O)N[C@@H](C(=O)N[C@@H]2C(=O)N3[C@@H]2SC(C)(C)[C@@H]3C(=O)O)c2ccccc2)C(=O)C1=O [PIPERACILLIN SODIUM] | – | – | – | 1.85 µM | 3.71 µM | > 59.3 µM | 7.41 µM | 14.8 µM | – | – | –
COc1ccc(C(=O)NNC(=O)c2cc(I)cc(I)c2O)cc1 | > 500 µM | > 500 µM | > 500 µM | 500 µM (≈ 269 µg/mL) | > 500 µM | 500 µM (≈ 269 µg/mL) | 500 µM (≈ 269 µg/mL) | 500 µM (≈ 269 µg/mL) | 132 µM | > 500 µM | > 500 µM
O=C(N/N=C/c1cc(I)c(O)c(I)c1)c1ccc([N+](=O)[O-])cc1 | > 500 µM | > 500 µM | > 500 µM | 250 µM (≈ 134 µg/mL) | > 500 µM | > 500 µM | > 500 µM | 500 µM (≈ 269 µg/mL) | 92.1 µM | 250 µM (≈ 134 µg/mL) | > 500 µM
O=C(N/N=C/c1cc(I)cc(I)c1O)c1ccc(I)cc1 | > 125 µM | > 125 µM | > 125 µM | > 125 µM | > 125 µM | > 125 µM | > 125 µM | > 125 µM | 31.8 µM | > 125 µM | > 125 µM
O=C(NNC(=O)c1cc(I)cc(I)c1O)c1ccc(Br)cc1 | – | – | – | – | – | – | – | – | 62.8 µM | – | –
O=C(NNC(=O)c1cc(I)cc(I)c1O)c1ccc(Cl)cc1 | 62.5 µM (≈ 33.9 µg/mL) | > 500 µM | 62.5 µM (≈ 33.9 µg/mL) | 62.5 µM (≈ 33.9 µg/mL) | > 500 µM | 31.2 µM (≈ 17 µg/mL) | 125 µM (≈ 67.8 µg/mL) | 62.5 µM (≈ 33.9 µg/mL) | 48.6 µM | 62.5 µM (≈ 33.9 µg/mL) | 125 µM (≈ 67.8 µg/mL)
O=C(N/N=C/c1cc(I)c(O)c(I)c1)c1ccc(Br)cc1 | > 500 µM | > 500 µM | > 500 µM | > 500 µM | > 500 µM | > 500 µM | > 500 µM | > 500 µM | > 50 µM | > 500 µM | > 500 µM
O=C(NNC(=O)c1cc(I)cc(I)c1O)c1ccccc1 | – | – | – | – | – | – | – | – | 98 µM | – | –
